{"source": "ChEMBL document CHEMBL3588808", "about": "“Koumine, Humantenine, and Yohimbane Alkaloids from Gelsemium elegans” (J Nat Prod, 2015)", "key": {"SW480": {"test_system": "SW480", "experiment": "Cytotoxicity against human SW480 cells by MTT assay", "assay_type": "functional, cell-based", "settings": "for pIC50: Homo sapiens, SW480, read-out: IC50"}, "MCF7": {"test_system": "MCF7", "experiment": "Cytotoxicity against human MCF7 cells by MTT assay", "assay_type": "functional, cell-based", "settings": "for pIC50: Homo sapiens, MCF7, read-out: IC50"}, "HL-60": {"test_system": "HL-60", "experiment": "Cytotoxicity against human HL60 cells by MTT assay", "assay_type": "functional, cell-based", "settings": "for pIC50: Homo sapiens, HL-60, read-out: IC50"}, "SMMC-7721": {"test_system": "SMMC-7721", "experiment": "Cytotoxicity against human SMMC7721 cells by MTT assay", "assay_type": "functional, cell-based", "settings": "for pIC50: Homo sapiens, SMMC-7721, read-out: IC50"}, "RAW264.7": {"test_system": "RAW264.7", "experiment": "Inhibition of nitric oxide production in LPS-activated mouse RAW264.7 cells", "assay_type": "functional, cell-based", "settings": "for pIC50: Mus musculus, RAW264.7, read-out: IC50", "in_short": "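LPS-activated RAW264.7 macrophages; compounds dissolved in DMSO and diluted in medium to a range of concentrations, top concentration 25 μM; NO production read as absorbance at 570 nm on a plate reader.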"}, "A549": {"test_system": "A549", "experiment": "Cytotoxicity against human A549 cells by MTT assay", "assay_type": "functional, cell-based", "settings": "for pIC50: Homo sapiens, A549, read-out: IC50"}, "[1]": {"experiment": "Cytotoxicity against human BEAS2B cells by MTT assay", "assay_type": "cell-based, BEAS-2B", "settings": "for pIC50: Homo sapiens, BEAS-2B, read-out: IC50"}}, "note": "pIC50: −log10 of the molar value.", "data": [{"compound": "COc1ccc2c(c1)N(OC)C(=O)[C@@]21C[C@@H]2NC=C(C=O)[C@@H]3C[C@H]1OC[C@H]23", "values": [{"measurement": "pIC50", "setting": "SW480", "value": "< 5.00"}, {"measurement": "pIC50", "setting": "MCF7", "value": "< 5.00"}, {"measurement": "pIC50", "setting": "HL-60", "value": 5.07}, {"measurement": "pIC50", "setting": "SMMC-7721", "value": 5.14}, {"measurement": "pIC50", "setting": "RAW264.7", "value": "< 4.60"}, {"measurement": "pIC50", "setting": "A549", "value": 5.03}, {"measurement": "pIC50", "setting": "[1]", "value": "< 5.00"}]}, {"compound": "CC[C@@]1(O)CN[C@H]2C[C@@]3(C(=O)N(OC)c4ccccc43)[C@@H]3OC[C@H]2[C@H]1[C@@H]3O", "values": [{"measurement": "pIC50", "setting": "RAW264.7", "value": "< 4.60"}]}, {"compound": "COc1ccc2c(c1)N(OC)C(=O)[C@@]21C[C@@H]2NC[C@](O)(C(C)O)[C@@H]3C[C@H]1OC[C@H]23", "note": "(some centres not stated)", "values": [{"measurement": "pIC50", "setting": "RAW264.7", "value": "< 4.60"}]}, {"compound": "[O-][n+]1c2c3cc4c(cn3ccc-2c2ccccc21)CCCC4", "values": [{"measurement": "IC50", "setting": "SW480; sw480", "value": "ND(Insoluble)"}, {"measurement": "IC50", "setting": "MCF7; mcf7", "value": "ND(Insoluble)"}, {"measurement": "IC50", "setting": "HL-60; hl-60", "value": "ND(Insoluble)"}, {"measurement": "IC50", "setting": "SMMC-7721; smmc-7721", "value": "ND(Insoluble)"}, {"measurement": "IC50", "setting": "RAW264.7; raw264.7", "value": "ND(Insoluble)"}, {"measurement": "IC50", "setting": "A549; a549", "value": "ND(Insoluble)"}, {"measurement": "IC50", "setting": "[1]; beas-2b", "value": "ND(Insoluble)"}]}, {"compound": "CCOC(=O)CCc1cc2c3[n-]c4ccccc4c3cc[n+]2cc1C(=O)O", "values": [{"measurement": "pIC50", "setting": "RAW264.7", "value": "< 4.60"}]}, {"compound": "C=C[C@]12[C@@H]3C[C@@H]4OC[C@@H]3[C@@H](C[C@]13C4=Nc1ccccc13)N(C)[C@H]2O", "values": [{"measurement": "pIC50", "setting": "RAW264.7", "value": "< 4.60"}]}, {"compound": "C=C[C@@]12C=N[C@H]3C[C@]14C(=Nc1ccccc14)[C@H]1C[C@@H]2[C@@H]3CO1", "values": [{"measurement": "pIC50", "setting": "SW480", "value": 5.14}, {"measurement": "pIC50", "setting": "MCF7", "value": 5.03}, {"measurement": "pIC50", "setting": "HL-60", "value": 5.34}, {"measurement": "pIC50", "setting": "SMMC-7721", "value": 5.28}, {"measurement": "pIC50", "setting": "RAW264.7", "value": "< 4.60"}, {"measurement": "pIC50", "setting": "A549", "value": 5.31}, {"measurement": "pIC50", "setting": "[1]", "value": 5.07}]}, {"compound": "C=C[C@]12[C@@H]3C[C@@H]4OC[C@@H]3[C@@H](C[C@]13C4=Nc1ccccc13)N(C)[C@@H]2O", "values": [{"measurement": "pIC50", "setting": "RAW264.7", "value": "< 4.60"}]}, {"compound": "C[C@H](O)[C@@]12C[N+](C)([O-])[C@@H]3C[C@]14C(=Nc1ccccc14)[C@H]1C[C@@H]2[C@@H]3CO1", "note": "(some centres not stated)", "values": [{"measurement": "pIC50", "setting": "RAW264.7", "value": "< 4.60"}]}]}
